Tests used:
Type in all cases: functional
Mus musculus [1] = assay: Inhibition of serum triglyceride elevation in olive oil-treated ddY mouse at 125 mg/kg, po after 2 hrs
Mus musculus [2] = assay: Inhibition of serum triglyceride elevation in olive oil-treated ddY mouse at 250 mg/kg, po after 4 hrs
Mus musculus [3] = assay: Inhibition of serum triglyceride elevation in olive oil-treated ddY mouse at 250 mg/kg, po after 6 hrs
Mus musculus [4] = assay: Inhibition of serum triglyceride elevation in olive oil-treated ddY mouse at 500 mg/kg, po after 4 hrs
Mus musculus [5] = assay: Inhibition of serum triglyceride elevation in olive oil-treated ddY mouse at 500 mg/kg, po after 2 hrs
Mus musculus [6] = assay: Inhibition of serum triglyceride elevation in olive oil-treated ddY mouse at 500 mg/kg, po after 6 hrs
Mus musculus [7] = assay: Inhibition of serum triglyceride elevation in olive oil-treated ddY mouse at 250 mg/kg, po after 2 hrs
Mus musculus [8] = assay: Inhibition of serum triglyceride elevation in olive oil-treated ddY mouse at 125 mg/kg, po after 6 hrs
Mus musculus [9] = assay: Inhibition of serum triglyceride elevation in olive oil-treated ddY mouse at 125 mg/kg, po after 4 hrs
Mus musculus [10] = assay: Inhibition of serum triglyceride elevation in olive oil-treated ddY mouse at 25 mg/kg, po after 6 hrs
Method in brief: (§1)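 Male ddY mice (25–30 g) fasted 24–26 h with free access to water, kept conscious. Test sample given orally, then olive oil 5 mL/kg po 30 min later. Blood drawn from the infraorbital venous plexus 2, 4 and 6 h after the olive oil. Serum TG measured by an enzymatic kit; n = 6 per group; means ± SEM.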

Mus musculus [11] = assay: Inhibition of serum triglyceride elevation in olive oil-treated ddY mouse at 6.25 mg/kg, po after 6 hrs
Mus musculus [12] = assay: Inhibition of serum triglyceride elevation in olive oil-treated ddY mouse at 6.25 mg/kg, po after 2 hrs
Mus musculus [13] = assay: Inhibition of serum triglyceride elevation in olive oil-treated ddY mouse at 12.5 mg/kg, po after 6 hrs
Mus musculus [14] = assay: Inhibition of serum triglyceride elevation in olive oil-treated ddY mouse at 25 mg/kg, po after 2 hrs; method in brief: as §1
Mus musculus [15] = assay: Inhibition of serum triglyceride elevation in olive oil-treated ddY mouse at 25 mg/kg, po after 4 hrs; method in brief: as §1
Mus musculus [16] = assay: Inhibition of serum triglyceride elevation in olive oil-treated ddY mouse at 6.25 mg/kg, po after 4 hrs
Mus musculus [17] = assay: Inhibition of serum triglyceride elevation in olive oil-treated ddY mouse at 12.5 mg/kg, po after 2 hrs
Mus musculus [18] = assay: Inhibition of serum triglyceride elevation in olive oil-treated ddY mouse at 12.5 mg/kg, po after 4 hrs
Mus musculus [19] = assay: Inhibition of serum triglyceride elevation in olive oil-treated ddY mouse at 50 mg/kg, po after 4 hrs; method in brief: as §1
Mus musculus [20] = assay: Inhibition of serum triglyceride elevation in olive oil-treated ddY mouse at 100 mg/kg, po after 2 hrs; method in brief: as §1
Mus musculus [21] = assay: Inhibition of serum triglyceride elevation in olive oil-treated ddY mouse at 50 mg/kg, po after 2 hrs; method in brief: as §1
Mus musculus [22] = assay: Inhibition of serum triglyceride elevation in olive oil-treated ddY mouse at 100 mg/kg, po after 4 hrs; method in brief: as §1
Mus musculus [23] = assay: Inhibition of serum triglyceride elevation in olive oil-treated ddY mouse at 100 mg/kg, po after 6 hrs; method in brief: as §1
Mus musculus [24] = assay: Inhibition of serum triglyceride elevation in olive oil-treated ddY mouse at 50 mg/kg, po after 6 hrs; method in brief: as §1

Row | Compound | Activity (Mus musculus [10]) [mg/dL] | Activity (Mus musculus [14]) [mg/dL] | Activity (Mus musculus [15]) [mg/dL] | Activity (Mus musculus [19]) [mg/dL] | Activity (Mus musculus [20]) [mg/dL] | Activity (Mus musculus [21]) [mg/dL] | Activity (Mus musculus [22]) [mg/dL] | Activity (Mus musculus [23]) [mg/dL] | Activity (Mus musculus [24]) [mg/dL] | further results
1 | CCOC(=O)C(C)(C)Oc1ccc(Cl)cc1 [CLOFIBRATE] | – | – | – | – | – | – | – | – | – | Activity (Mus musculus [1]): 377.5 mg/dL; Activity (Mus musculus [2]): 340.5 mg/dL; Activity (Mus musculus [3]): 443.3 mg/dL; Activity (Mus musculus [4]): 239.7 mg/dL; Activity (Mus musculus [5]): 318.2 mg/dL; Activity (Mus musculus [6]): 373.5 mg/dL; Activity (Mus musculus [7]): 441.2 mg/dL; Activity (Mus musculus [8]): 333.4 mg/dL; Activity (Mus musculus [9]): 295 mg/dL
2 | CCCCCCCCCCC[C@@H](C[C@@H]1OC(=O)[C@H]1CCCCCC)OC(=O)[C@H](CC(C)C)NC=O [ORLISTAT] | 140.1 | 158.9 | 132.2 | – | – | – | – | – | – | Activity (Mus musculus [11]): 155.6 mg/dL; Activity (Mus musculus [12]): 266.4 mg/dL; Activity (Mus musculus [13]): 189.7 mg/dL; Activity (Mus musculus [16]): 179.3 mg/dL; Activity (Mus musculus [17]): 187.9 mg/dL; Activity (Mus musculus [18]): 176 mg/dL
3 | CC(=O)OC[C@H]1O[C@@H](OC(=O)[C@]23CCC(C)(C)C[C@H]2C2=CC[C@@H]4[C@@]5(C)C[C@H](O)[C@H](O)[C@@](C)(COC(C)=O)[C@@H]5CC[C@@]4(C)[C@]2(C)CC3)[C@H](O[C@@H]2O[C@@H](C)[C@H](O)[C@@H](O)[C@H]2O)[C@@H](O[C@@H]2O[C@H](CO)[C@H](O)[C@H](O)[C@H]2O)[C@@H]1O [PERENNISOSIDE II] | 87 | 204.6 | 147 | 180.4 | 179.4 | 232.5 | 155.6 | 80.6 | 104.6 | –
4 | CC(=O)OC[C@H]1O[C@@H](OC(=O)[C@]23CCC(C)(C)C[C@H]2C2=CC[C@@H]4[C@@]5(C)C[C@H](O)[C@H](O)[C@@](C)(COC(C)=O)[C@@H]5CC[C@@]4(C)[C@]2(C)CC3)[C@H](O[C@@H]2O[C@@H](C)[C@H](O)[C@@H](O)[C@H]2O)[C@@H](O[C@@H]2O[C@H](CO)[C@@H](O)[C@H](O)[C@H]2O)[C@@H]1O [PERENNISOSIDE I] | 222.7 | 337 | 357.7 | 355.8 | 135.7 | 326.9 | 278.7 | 208.2 | 203.7 | –
